Measured values taken from ChEMBL document CHEMBL3351404, “Structure-Activity Studies Reveal the Oxazinone Ring Is a Determinant of Cytochrome P450 2B6 Activity Toward Efavirenz” (ACS Med Chem Lett, 2014).

Tests used:
[1] = system: Liver microsome; assay: Drug metabolism in pooled human liver microsomes assessed as mono-oxygenated metabolite formation at 10 uM incubated for 60 mins in presence of NADPH by uHPLC-MS/MS method; type: ADME; details: 1 h
Method in brief: (§1)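 Metabolite identification in human liver microsome incubations with 10 μM substrate. Products were assigned by m/z (monooxygenated, dihydroxylated, N-dealkylated), uHPLC retention time and MS/MS fragment ions. Parallel incubations in isotopic water located the inserted oxygen from +2 shifts in fragment masses.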

[2] = molecular target: T1, Cytochrome P450 1A2 (Homo sapiens, UniProt P05177); assay: Drug metabolism assessed as CYP1A2 (unknown origin)-mediated metabolite formation at 10 uM incubated for 60 mins in presence of NADPH by uHPLC-MS/MS method; type: ADME; details: 1 h
T1 sequence (P05177 whole entry): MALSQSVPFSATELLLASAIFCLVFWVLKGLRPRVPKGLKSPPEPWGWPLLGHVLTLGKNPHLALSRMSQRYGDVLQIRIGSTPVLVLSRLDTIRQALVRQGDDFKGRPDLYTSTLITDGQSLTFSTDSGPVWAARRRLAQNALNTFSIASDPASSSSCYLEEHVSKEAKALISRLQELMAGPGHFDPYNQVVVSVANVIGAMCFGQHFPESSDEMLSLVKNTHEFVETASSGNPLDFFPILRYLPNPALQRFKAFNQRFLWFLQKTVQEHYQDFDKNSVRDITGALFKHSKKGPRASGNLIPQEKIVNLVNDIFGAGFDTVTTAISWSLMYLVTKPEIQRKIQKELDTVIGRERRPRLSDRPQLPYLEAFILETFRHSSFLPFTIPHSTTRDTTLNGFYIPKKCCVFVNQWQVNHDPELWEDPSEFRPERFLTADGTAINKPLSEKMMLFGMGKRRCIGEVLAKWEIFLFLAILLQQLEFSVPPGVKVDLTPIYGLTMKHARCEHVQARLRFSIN
Method in brief: (§2)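 Individual cDNA-expressed human P450s (CYP2B6 in insect microsomes) were incubated separately with each analogue at 10 μM. The enzyme panel covers the major drug-metabolizing P450s. Products were monitored as the metabolites first found in human liver microsome incubations, identified by m/z and retention time.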

[3] = molecular target: T2, Cytochrome P450 2C19 (Homo sapiens, UniProt P33261); assay: Drug metabolism assessed as CYP2C19 (unknown origin)-mediated metabolite formation at 10 uM incubated for 60 mins in presence of NADPH by uHPLC-MS/MS method; type: ADME; details: 1 h; method in brief: as §2
[4] = Retention time of the compound by uHPLC-MS/MS method; type: physicochemical; method in brief: as §1
[5] = molecular target: T1, Cytochrome P450 1A2; assay: Drug metabolism assessed as CYP1A2 (unknown origin)-mediated compound formation at 10 uM incubated for 60 mins in presence of NADPH by uHPLC-MS/MS method; type: ADME; details: 1 h; method in brief: as §2
[6] = molecular target: T3, Cytochrome P450 2D6 (Homo sapiens, UniProt P10635); assay: Drug metabolism assessed as CYP2D6 (unknown origin)-mediated compound formation at 10 uM incubated for 60 mins in presence of NADPH by uHPLC-MS/MS method; type: ADME; details: 1 h; method in brief: as §2
[7] = system: Liver microsome; assay: Drug metabolism in pooled human liver microsomes assessed as compound formation at 10 uM incubated for 60 mins in presence of NADPH by uHPLC-MS/MS method; type: ADME; details: 1 h; method in brief: as §1
[8] = molecular target: T2, Cytochrome P450 2C19; assay: Drug metabolism assessed as CYP2C19 (unknown origin)-mediated compound formation at 10 uM incubated for 60 mins in presence of NADPH by uHPLC-MS/MS method; type: ADME; details: 1 h; method in brief: as §2
[9] = molecular target: T4, Cytochrome P450 2B6 (Homo sapiens, UniProt P20813); assay: (§3) Inhibition of CYP2B6 (unknown origin) assessed as reduction in hydroxybupropion formation at 10 uM incubated for 10 mins by uHPLC-MS/MS method; type: ADME; details: 10 min, 10 µM
T4 sequence (P20813 whole entry): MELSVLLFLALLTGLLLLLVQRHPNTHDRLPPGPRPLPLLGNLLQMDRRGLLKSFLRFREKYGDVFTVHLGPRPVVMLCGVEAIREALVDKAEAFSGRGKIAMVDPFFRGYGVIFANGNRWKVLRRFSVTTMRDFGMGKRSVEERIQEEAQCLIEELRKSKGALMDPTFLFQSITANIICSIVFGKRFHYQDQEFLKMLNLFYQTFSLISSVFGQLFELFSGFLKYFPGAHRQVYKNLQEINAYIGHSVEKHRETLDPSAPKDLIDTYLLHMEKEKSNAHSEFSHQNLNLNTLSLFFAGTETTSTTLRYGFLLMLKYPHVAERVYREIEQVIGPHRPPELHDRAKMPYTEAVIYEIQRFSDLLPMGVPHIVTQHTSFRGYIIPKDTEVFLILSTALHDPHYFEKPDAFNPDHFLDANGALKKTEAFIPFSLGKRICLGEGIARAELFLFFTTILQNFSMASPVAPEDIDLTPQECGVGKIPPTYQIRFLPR
Method in brief: (§4)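 CYP2B6 insect microsomes were coincubated with the probe substrate bupropion plus test compound at 10 μM. Hydroxybupropion formation was measured and compared with a vehicle control.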

[10] = molecular target: T4, Cytochrome P450 2B6; assay: Drug metabolism assessed as CYP2B6 (unknown origin)-mediated metabolite formation at 10 uM incubated for 60 mins in presence of NADPH by uHPLC-MS/MS method; type: ADME; details: 1 h; method in brief: as §2
[11] = molecular target: T4, Cytochrome P450 2B6; assay: Activity of CYP2B6 (unknown origin) assessed per pmol protein pre-incubated for 5 mins in presence of NADPH by uHPLC-MS/MS based substrate depletion kinetics assay; type: ADME
Method in brief: (§5)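 cDNA-expressed CYP2B6 in insect microsomes. Parent loss was followed over time by substrate depletion, chosen because several metabolites form. Km and maximum depletion rate constant (kdep max, min–1) were derived from depletion kinetics, and Vmax was expressed as pmol/min/pmol P450.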

[12] = molecular target: T5, Cytochrome P450 3A5 (Homo sapiens, UniProt P20815); assay: Drug metabolism assessed as CYP3A5 (unknown origin)-mediated metabolite formation at 10 uM incubated for 60 mins in presence of NADPH by uHPLC-MS/MS method; details: 1 h
Target sequence in this assay (P20815 whole entry, looked up): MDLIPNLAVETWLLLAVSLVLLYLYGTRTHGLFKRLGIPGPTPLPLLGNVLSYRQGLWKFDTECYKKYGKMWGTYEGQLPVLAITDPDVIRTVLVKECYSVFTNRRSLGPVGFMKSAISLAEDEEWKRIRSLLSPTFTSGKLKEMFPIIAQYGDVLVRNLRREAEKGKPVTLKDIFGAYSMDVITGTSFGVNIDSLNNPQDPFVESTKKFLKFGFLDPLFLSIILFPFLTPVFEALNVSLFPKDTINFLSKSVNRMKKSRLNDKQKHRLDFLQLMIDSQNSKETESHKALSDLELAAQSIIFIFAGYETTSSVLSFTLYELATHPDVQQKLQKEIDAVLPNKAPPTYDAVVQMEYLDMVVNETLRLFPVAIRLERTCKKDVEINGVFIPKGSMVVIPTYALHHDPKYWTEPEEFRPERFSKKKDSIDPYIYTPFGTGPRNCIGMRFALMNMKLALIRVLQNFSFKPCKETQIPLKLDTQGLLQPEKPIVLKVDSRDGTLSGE

[13] = molecular target: T6, CYP2B6 (Homo sapiens, UniProt P20813); assay: Activity of CYP2B6 (unknown origin) pre-incubated for 5 mins in presence of NADPH by uHPLC-MS/MS based substrate depletion kinetics assay; type: ADME; details: CYP2B6 enzyme (unknown origin); method in brief: as §5
T6 sequence (P20813 whole entry): T4 sequence (P20813 whole entry)

[14] = molecular target: T4, Cytochrome P450 2B6; assay: Activity of CYP2B6 (unknown origin) assessed as maximum depletion rate constant pre-incubated for 5 mins in presence of NADPH by uHPLC-MS/MS based substrate depletion kinetics assay; type: ADME; method in brief: as §5
[15] = molecular target: T3, Cytochrome P450 2D6; assay: Drug metabolism assessed as CYP2D6 (unknown origin)-mediated metabolite formation at 10 uM incubated for 60 mins in presence of NADPH by uHPLC-MS/MS method; type: ADME; details: 1 h; method in brief: as §2
[16] = molecular target: T6, CYP2B6; assay: Inhibition of CYP2B6 (unknown origin) assessed as reduction in hydroxybupropion formation by measuring remaining enzyme activity at 10 uM incubated for 10 mins by uHPLC-MS/MS method; type: ADME; details: probe bupropion (hydroxybupropion formation), read-out: Activity; method in brief: as §4
[17] = system: Liver microsome; assay: Drug metabolism in pooled human liver microsomes assessed as N-dealkylated metabolite formation at 10 uM incubated for 60 mins in presence of NADPH by uHPLC-MS/MS method; type: ADME; details: 1 h; method in brief: as §1
[18] = system: Liver microsome; assay: Drug metabolism in pooled human liver microsomes assessed as mono-oxygenated metabolite formation at 10 uM incubated for 60 mins in presence of NADPH and using isotopic water by uHPLC-MS/MS method; type: ADME; details: 1 h; method in brief: as §1
[19] = molecular target: T4, Cytochrome P450 2B6; assay: Drug metabolism assessed as CYP2B6 (unknown origin)-mediated compound formation at 10 uM incubated for 60 mins in presence of NADPH by uHPLC-MS/MS method; type: ADME; details: 1 h; method in brief: as §2
[20] = molecular target: T5, Cytochrome P450 3A5; assay: Drug metabolism assessed as CYP3A5 (unknown origin)-mediated compound formation at 10 uM incubated for 60 mins in presence of NADPH by uHPLC-MS/MS method; type: ADME; details: 1 h; method in brief: as §2
Target sequence in this assay (P20815 whole entry): as the sequence (P20815 whole entry, looked up) above

[21] = system: Liver microsome; assay: Drug metabolism in pooled human liver microsomes assessed as compound formation at 10 uM incubated for 60 mins in presence of NADPH and using isotopic water by uHPLC-MS/MS method; type: ADME; details: 1 h; method in brief: as §1
[22] = system: Liver microsome; assay: Drug metabolism in pooled human liver microsomes assessed as metabolite formation at 10 uM incubated for 60 mins in presence of NADPH by uHPLC-MS/MS method; type: ADME; details: 1 h; method in brief: as §1
[23] = molecular target: T6, CYP2B6; assay: as §3; type: ADME; details: CYP2B6 enzyme (unknown origin), probe bupropion (hydroxybupropion formation); method in brief: as §4

T3 sequence (P10635 whole entry): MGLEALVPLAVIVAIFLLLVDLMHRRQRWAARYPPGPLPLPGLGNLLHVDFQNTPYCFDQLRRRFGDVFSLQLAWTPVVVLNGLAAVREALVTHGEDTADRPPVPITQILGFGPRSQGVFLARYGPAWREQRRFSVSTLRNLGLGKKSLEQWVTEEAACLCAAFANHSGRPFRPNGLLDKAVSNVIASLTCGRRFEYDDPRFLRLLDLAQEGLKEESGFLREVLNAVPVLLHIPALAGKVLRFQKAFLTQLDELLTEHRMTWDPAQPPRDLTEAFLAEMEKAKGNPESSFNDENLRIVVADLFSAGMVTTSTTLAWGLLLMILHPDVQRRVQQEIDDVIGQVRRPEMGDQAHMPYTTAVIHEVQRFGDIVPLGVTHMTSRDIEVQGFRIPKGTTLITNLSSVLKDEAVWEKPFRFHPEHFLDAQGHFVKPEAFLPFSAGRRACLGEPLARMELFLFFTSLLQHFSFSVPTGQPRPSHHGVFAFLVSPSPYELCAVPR
T2 sequence (P33261 whole entry): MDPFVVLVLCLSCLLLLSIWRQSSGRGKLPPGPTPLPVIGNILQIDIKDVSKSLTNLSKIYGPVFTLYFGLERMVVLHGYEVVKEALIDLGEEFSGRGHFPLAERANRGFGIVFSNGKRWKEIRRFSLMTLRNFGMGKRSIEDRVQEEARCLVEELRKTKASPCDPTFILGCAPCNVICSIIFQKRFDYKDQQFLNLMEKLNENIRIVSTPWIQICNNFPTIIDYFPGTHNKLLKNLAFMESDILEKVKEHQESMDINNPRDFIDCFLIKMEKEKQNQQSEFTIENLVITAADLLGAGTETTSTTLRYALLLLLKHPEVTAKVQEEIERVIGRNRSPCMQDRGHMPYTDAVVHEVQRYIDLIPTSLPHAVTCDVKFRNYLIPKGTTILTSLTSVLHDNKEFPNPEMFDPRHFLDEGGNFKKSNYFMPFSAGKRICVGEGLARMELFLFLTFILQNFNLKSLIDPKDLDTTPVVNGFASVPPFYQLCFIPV

SMILES: Nc1ccc(Cl)cc1[C@@](O)(C#CC1CC1)C(F)(F)F
- Drug metabolism [1]: metabolite_detected
- Drug metabolism [2]: metabolite_detected
- Drug metabolism [3]: metabolite_detected
- Retention_time [4]: 7.31 min
- Drug metabolism [5]: metabolite_detected
- Drug metabolism [6]: metabolite_detected
- Drug metabolism [7]: metabolite_detected
- Drug metabolism [8]: metabolite_detected
- inhibition (INH) [9]: Active

SMILES: Nc1ccc(Cl)cc1[C@](O)(C#CC1CC1)C(F)(F)F
- Drug metabolism [1]: metabolite_detected
- Drug metabolism [2]: metabolite_detected
- Drug metabolism [3]: metabolite_detected
- Retention_time [4]: 7.25 min
- Drug metabolism [5]: metabolite_detected
- Drug metabolism [6]: metabolite_detected
- Drug metabolism [7]: metabolite_detected
- Drug metabolism [8]: metabolite_detected
- inhibition (INH) [9]: Active

SMILES: O=C1Nc2ccc(Cl)cc2[C@@](/C=C/C2CC2)(C(F)(F)F)O1
- Drug metabolism [1]: metabolite_detected
- Drug metabolism [2]: metabolite_detected
- Drug metabolism [10]: metabolite_detected
- Vmax [11]: 0.13 pmol/min
- Drug metabolism [12]: metabolite_detected
- Km [13]: 0.23 µM
- K [14]: 0.0057 min⁻¹

SMILES: COc1ccc(CNc2ccc(Cl)cc2[C@@](O)(C#CC2CC2)C(F)(F)F)cc1
- Drug metabolism [2]: metabolite_detected
- Drug metabolism [15]: metabolite_detected
- Drug metabolism [3]: metabolite_detected
- activity at 10 min, 10 µM [16]: 52%
- Drug metabolism [17]: metabolite_detected

SMILES: COc1ccc(CNc2ccc(Cl)cc2[C@](O)(C#CC2CC2)C(F)(F)F)cc1
- Drug metabolism [2]: metabolite_detected
- Drug metabolism [15]: metabolite_detected
- Drug metabolism [3]: metabolite_detected
- activity at 10 min, 10 µM [16]: 62%
- Drug metabolism [17]: metabolite_detected

SMILES: FC(F)(F)[C@@]1(C#CC2CC2)OCNc2ccc(Cl)cc21
- Drug metabolism [1]: metabolite_detected
- Drug metabolism [10]: metabolite_detected
- Drug metabolism [3]: metabolite_detected
- Vmax [11]: 3.2 pmol/min
- Km [13]: 0.22 µM
- K [14]: 0.14 min⁻¹
- Drug metabolism [18]: metabolite_detected
- activity at 10 min, 10 µM [16]: 2%

SMILES: O=C1Nc2ccc(Cl)cc2[C@@](/C=C/C2(O)CC2)(C(F)(F)F)O1
- Retention_time [4]: 4.98 min
- Drug metabolism [7]: metabolite_detected

SMILES: CC(O)CC#CC1(C(F)(F)F)OC(=O)Nc2ccc(Cl)cc21 (stereo unspecified)
- Retention_time [4]: 5.11 min
- Drug metabolism [7]: metabolite_detected

SMILES: CCC(O)C#CC1(C(F)(F)F)OC(=O)Nc2ccc(Cl)cc21 (stereo unspecified)
- Retention_time [4]: 5.6 min
- Drug metabolism [7]: metabolite_detected

SMILES: CCCC#CC1(C(F)(F)F)OC(=O)Nc2c(O)cc(Cl)cc21 (stereo unspecified)
- Retention_time [4]: 6.98 min
- Drug metabolism [19]: metabolite_detected
- Drug metabolism [5]: metabolite_detected
- Drug metabolism [7]: metabolite_detected
- Drug metabolism [20]: metabolite_detected

SMILES: OC1(C#C[C@]2(C(F)(F)F)OCNc3ccc(Cl)cc32)CC1
- Retention_time [4]: 5 min
- Drug metabolism [7]: metabolite_detected
- Drug metabolism [21]: metabolite_detected

SMILES: CCCC#CC1(C(F)(F)F)OC(=O)Nc2ccc(Cl)cc21 (racemic)
- Drug metabolism [1]: metabolite_detected
- Drug metabolism [2]: metabolite_detected
- Drug metabolism [10]: metabolite_detected
- Vmax [11]: 0.97 pmol/min
- Drug metabolism [12]: metabolite_detected
- Km [13]: 1.1 µM
- K [14]: 0.0088 min⁻¹
- activity at 10 min, 10 µM [16]: 27%

SMILES: COc1ccc(C(=O)Nc2ccc(Cl)cc2C(O)(C#CC2CC2)C(F)(F)F)cc1 (racemic)
- Drug metabolism [22]: metabolite_detected
- inhibition (INH) [9]: Not Active

SMILES: O=C1Nc2ccc(Cl)cc2[C@@](C#CC2CC2)(C(F)(F)F)O1 [EFAVIRENZ]
- Vmax [11]: 1 pmol/min
- Km [13]: 0.45 µM
- K [14]: 0.023 min⁻¹
- inhibition at 10 min, 10 µM [23]: 93%
